≈ marks a conversion by molar mass, not a printed value.
Experiments:
Escherichia coli [1] = test: Antibacterial activity against Escherichia coli MC4100 EC2026; type: functional
Summary of the method: (§1)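 MIC (μg/mL) by standard broth microtitration dilution following NCCLS M7-A5 for aerobically growing bacteria. Panel: Gram-negative E. coli MC4100 (wild-type) and E. coli Tol C (membrane efflux-pump deficient); Gram-positive Enterococcus faecalis, Staphylococcus aureus and Streptococcus pyogenes.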

Escherichia coli [2] = test: Antibacterial activity against membrane efflux-pump deficient Escherichia coli Tol C EC2549; type: functional; summary of the method: as §1
Enterococcus faecalis = test: Antibacterial activity against Enterococcus faecalis MGH-2 EF1-1; type: functional; summary of the method: as §1
Staphylococcus aureus = test: Antibacterial activity against Staphylococcus aureus UC-76 SA-1; type: functional; summary of the method: as §1
Streptococcus pyogenes = test: Antibacterial activity against Streptococcus pyogenes C-203 SP1-1; type: functional; summary of the method: as §1
[3] = Inhibition of Escherichia coli H560 DNA gyrase assessed as DNA cleavage

Row | Compound | MIC (Escherichia coli [1]) [mg/L] | MIC (Escherichia coli [2]) [mg/L] | MIC (Enterococcus faecalis) [mg/L] | MIC (Staphylococcus aureus) [mg/L] | MIC (Streptococcus pyogenes) [mg/L] | IC50 [3] [µM]
1 | Cc1c(N2CC[C@@H]([C@H](C)N)C2)c(F)cc2c(=O)n(N)c(=O)n(C3CC3)c12 | 1 (≈ 2.77 µM) | 0.03 (≈ 0.083 µM) | 0.06 (≈ 0.166 µM) | 0.06 (≈ 0.166 µM) | 0.015 (≈ 0.0415 µM) | 0.2
2 | Nc1c(F)c(N2CCC(N)C2)c(F)c2c1c(=O)n(N)c(=O)n2C1CC1 (stereo not given) | 8 (≈ 22.7 µM) | 1 (≈ 2.84 µM) | 64 (≈ 182 µM) | 32 (≈ 90.8 µM) | 32 (≈ 90.8 µM) | 21
3 | COc1c(N2CCC(N)C2)c(F)cc2c(=O)n(N)c(=O)n(C3CC3)c12 (stereo not given) | 4 (≈ 11.4 µM) | 0.5 (≈ 1.43 µM) | 8 (≈ 22.9 µM) | 8 (≈ 22.9 µM) | 4 (≈ 11.4 µM) | 4.3
4 | Cc1c(N2CCC(N)C2)c(F)cc2c(=O)n(N)c(=O)n(C3CC3)c12 (stereo not given) | 1 (≈ 3 µM) | 0.06 (≈ 0.18 µM) | 2 (≈ 6 µM) | 4 (≈ 12 µM) | 0.5 (≈ 1.5 µM) | 0.1
5 | CC(=O)Nn1c(=O)c2cc(F)c(N3CCC(N)C3)c(Cl)c2n(C2CC2)c1=O (stereo not given) | 64 (≈ 162 µM) | 2 (≈ 5.05 µM) | > 64 | > 64 | > 64 | 10
6 | CN[C@H]1CCN(c2c(F)cc3c(=O)n(N)c(=O)n(C4CC4)c3c2Cl)C1 | 4 (≈ 10.9 µM) | 0.5 (≈ 1.36 µM) | 16 (≈ 43.5 µM) | 16 (≈ 43.5 µM) | 8 (≈ 21.8 µM) | 6.1
7 | NC1CCN(c2c(F)cc3c(=O)n(N)c(=O)n(C4CC4)c3c2F)C1 (stereo not given) | 2 (≈ 5.93 µM) | 0.25 (≈ 0.741 µM) | 8 (≈ 23.7 µM) | 8 (≈ 23.7 µM) | 4 (≈ 11.9 µM) | 1.3
8 | NC1CCN(c2cc(F)c3c(=O)n(N)c(=O)n(C4CC4)c3c2F)C1 (stereo not given) | 32 (≈ 94.9 µM) | 4 (≈ 11.9 µM) | > 64 | > 64 | > 64 | 17
9 | CC(C)n1c(=O)n(N)c(=O)c2cc(F)c(N3CCC(N)C3)c(Cl)c21 (stereo not given) | > 64 | > 64 | > 64 | > 64 | > 64 | 98
10 | NC1CCN(c2c(F)c(F)c3c(=O)n(N)c(=O)n(C4CC4)c3c2F)C1 (stereo not given) | 2 (≈ 5.63 µM) | 0.5 (≈ 1.41 µM) | 32 (≈ 90.1 µM) | 16 (≈ 45 µM) | 16 (≈ 45 µM) | 3
11 | NCC1CCN(c2c(Cl)cc3c(=O)n(N)c(=O)n(C4CC4)c3c2Cl)C1 (stereo not given) | 16 (≈ 41.6 µM) | 0.5 (≈ 1.3 µM) | 4 (≈ 10.4 µM) | 4 (≈ 10.4 µM) | 2 (≈ 5.2 µM) | 1.2
12 | N[C@H]1CCN(c2cc3c(cc2F)c(=O)n(N)c(=O)n3CC2CC2)C1 | > 64 | 8 (≈ 24 µM) | > 64 | > 64 | > 64 | 20
13 | CCOc1c(N2CCC(N)C2)c(F)cc2c(=O)n(N)c(=O)n(C3CC3)c12 (stereo not given) | 32 (≈ 88.1 µM) | 4 (≈ 11 µM) | > 64 | > 64 | 64 (≈ 176 µM) | 11
14 | O=C(O)c1cn(C2CC2)c2cc(N3CCNCC3)c(F)cc2c1=O [CIPROFLOXACIN] |  |  | 0.4 (≈ 1.21 µM) | 4 (≈ 12.1 µM) | 2 (≈ 6.04 µM) | 
15 | CCn1c(=O)n(N)c(=O)c2cc(F)c(N3CC[C@H](N)C3)cc21 | 64 (≈ 208 µM) | 16 (≈ 52.1 µM) | > 64 | > 64 | > 64 | 35
16 | NC1CCN(c2c(F)cc3c(=O)n(N)c(=O)n(-c4ccc(F)cc4F)c3c2Cl)C1 (stereo not given) | > 64 | 64 (≈ 150 µM) | > 64 | > 64 | > 64 | > 100
17 | N[C@H]1CCN(c2c(F)cc3c(=O)n(N)c(=O)n(C4CC4)c3c2C(F)(F)F)C1 | 8 (≈ 20.7 µM) | 0.25 (≈ 0.645 µM) | 32 (≈ 82.6 µM) | 32 (≈ 82.6 µM) | 4 (≈ 10.3 µM) | 5.2
18 | NC1CCN(c2c(F)cc3c(=O)n(N)c(=O)n(C4CCC4)c3c2Cl)C1 (stereo not given) | 16 (≈ 43.5 µM) | 2 (≈ 5.44 µM) | > 64 | > 64 | > 64 | 23
19 | Cc1c(F)c(N2CC[C@@H]([C@H](C)N)C2)c(C)c2c1c(=O)n(N)c(=O)n2C1CC1 | 2 (≈ 5.33 µM) | 0.03 (≈ 0.0799 µM) | 0.06 (≈ 0.16 µM) | 0.06 (≈ 0.16 µM) | 0.03 (≈ 0.0799 µM) | 0.24
20 | N[C@H]1CCN(c2cc3c(cc2F)c(=O)n(N)c(=O)n3C2CC2)C1 | 8 (≈ 25.1 µM) | 1 (≈ 3.13 µM) | 32 (≈ 100 µM) | 64 (≈ 200 µM) | 16 (≈ 50.1 µM) | 1.6
21 | Cc1c(N2CC[C@@H]([C@H](C)N)C2)c(F)c(C(F)F)c2c(=O)n(N)c(=O)n(C3CC3)c12 | 64 (≈ 156 µM) | 1 (≈ 2.43 µM) | 1 (≈ 2.43 µM) | 1 (≈ 2.43 µM) | 0.25 (≈ 0.608 µM) | 8.2
22 | N[C@H]1CCN(c2c(F)cc3c(=O)n(N)c(=O)n(C4CC4)c3c2Cl)C1 | 0.5 (≈ 1.41 µM) | 0.13 (≈ 0.367 µM) | 4 (≈ 11.3 µM) | 2 (≈ 5.65 µM) | 2 (≈ 5.65 µM) | 0.4
23 | NCC1CCN(c2c(F)cc3c(=O)n(N)c(=O)n(C4CC4)c3c2Cl)C1 (stereo not given) | 4 (≈ 10.9 µM) | 0.25 (≈ 0.68 µM) | 0.25 (≈ 0.68 µM) | 0.5 (≈ 1.36 µM) | 0.13 (≈ 0.353 µM) | 0.3
24 | CN[C@H]1CCN(c2c(F)cc3c(=O)n(NC)c(=O)n(C4CC4)c3c2Cl)C1 | > 64 | 8 (≈ 21 µM) | > 64 | > 64 | > 64 | 

From ChEMBL document CHEMBL1139087, “Structure-activity relationships of 3-aminoquinazolinediones, a new class of bacterial type-2 topoisomerase (DNA gyrase and topo IV) inhibitors” (Bioorg Med Chem Lett, 2007)
